A selection: hits, their analogues and other compounds. The true share with any hit is near 3%.
SENP6 inh – blocks the human protease SENP6. Q9GZR1. Recombinant SENP6 catalytic domain, aminoluciferin luminescence. inhibition, % at 10 µM. 330,000 tested, 1.8% active;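 active = inhibition above about 50% at the single tested dose, limit read from the data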;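 also: plate controls were DMSO wells with enzyme for no effect and DMSO wells lacking enzyme for full effect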
Apaf-1 inh – blocks human Apaf-1 apoptosome activity | O14727 | reconstituted apoptosome caspase-3 activity, DEVD-Rh110 fluorescence | 330,000 tested, 0.71% active | inhibition, % at 20 µM | AID 489030; active = inhibition of at least 40% at 20 µM;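 also: plate controls were DMSO wells for no effect and DEVD-CHO caspase inhibitor wells for full effect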
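System: Apoptosome proteins | Medium: Hepes pH 7.5 with detergent and BSA | Also added: Cytochrome c trigger plus (Z-DEVD)2-Rh110 caspase-3 substrate | Incubation: 30 min compound preincubation, 50 min activation, room temperature | Detection: Rhodamine 110 fluorescence at Ex 480/Em 540 nm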
SENP7 block – inhibitors of human SENP7 protease. AID 434973. recombinant SENP7, Z-RLRGG-aminoluciferin luminescence, 40 min. inhibition, % at 5 µM. 330,000 tested, 1.5% active. Q9BQF6;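 active = inhibition above about 50% at the single test dose, limit read from the data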;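 also: plate controls were DMSO with enzyme for no effect and no enzyme buffer wells for full effect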
Target sequence (Q9BQF6 706-1050 limits assumed): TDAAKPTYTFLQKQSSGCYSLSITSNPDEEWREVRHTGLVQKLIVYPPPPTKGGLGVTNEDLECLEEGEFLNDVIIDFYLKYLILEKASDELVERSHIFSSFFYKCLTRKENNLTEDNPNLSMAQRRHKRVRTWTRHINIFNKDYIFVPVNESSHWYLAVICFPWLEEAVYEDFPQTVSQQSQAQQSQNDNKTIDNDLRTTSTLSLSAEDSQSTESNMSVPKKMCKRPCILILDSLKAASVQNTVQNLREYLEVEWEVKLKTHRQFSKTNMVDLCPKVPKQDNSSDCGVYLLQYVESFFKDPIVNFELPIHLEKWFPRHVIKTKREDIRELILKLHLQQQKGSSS
SENP8 block-1 – SENP8 protease inhibition; inhibition, % at 10 µM; Q96LD8; purified SENP8, Z-RLRGG-aminoluciferin cleavage, luminescence; 330,000 tested, 1.2% active; AID 2540; in the data active = inhibition above about 50%
Target sequence (Q96LD8 whole entry, looked up): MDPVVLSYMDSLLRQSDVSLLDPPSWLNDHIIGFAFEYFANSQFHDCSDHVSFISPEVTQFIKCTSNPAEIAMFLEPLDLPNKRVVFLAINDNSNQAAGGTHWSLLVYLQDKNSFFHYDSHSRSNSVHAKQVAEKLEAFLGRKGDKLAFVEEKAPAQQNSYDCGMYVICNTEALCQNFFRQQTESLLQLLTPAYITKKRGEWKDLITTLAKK
UBC13 inh – blocks human UBC13 polyubiquitin chain formation; TR-FRET; P61088; 330,000 tested, 0.47% active; inhibition, % at 20 µM; AID 485273; in the data active = inhibition above about 45%, passing the limit was not always enough
SENP8 block-2 – blocks human SENP8 cleavage of Nedd8 substrate; recombinant SENP8, Nedd8 substrate fluorescence; inhibition, % at 20 µM; 360,000 tested, 0.64% active; in the data active = inhibition mostly above about 40%, no sharp cut-off; inactive = mostly below about 27%
SENP8 conf – confirmation of human SENP8 protease inhibitors. 1,400 tested, 15% active. shares compounds with SENP8 block-2. AID 624319. purified SENP8, Nedd8-AMC/pro-Nedd8 cleavage fluorescence, 30 min. inhibition, % at 25 µM; in the data active = inhibition mostly above about 39%, no sharp cut-off; inactive = mostly below about 34%
* marks the source's active call; other numbers are inactive results; / = no result given.

SMILES	SENP6 inh	Apaf-1 inh	SENP7 block	SENP8 block-1	UBC13 inh	SENP8 block-2	SENP8 conf
Cc1ccc(C(=O)N/N=C/c2ccc([N+](=O)[O-])s2)cc1	6	0	12	7	-12	44*	24
Cc1cccc(N2C(=O)/C(=C\c3ccc(C(=O)O)cc3)c3ccccc3C2=O)c1	33	27	23	5	5	43*	-37
CC1CC(=O)N(c2ccc(NCCc3ccc(O)cc3)c([N+](=O)[O-])c2)C1=O (centres undefined)	10	-9	-7	-2	-65	42*	20
O=C(O)c1c(N2CCCCC2)ccc([N+](=O)[O-])c1N1CCCCC1	-4	-18	7	-2	-8	40*	23
CCCCC(CCc1ccccn1)C(=O)c1ccccc1 (centres undefined)	/	/	/	/	/	18	/
CCOc1ccccc1NC(=O)C(OC(=O)c1ccc(CC)cc1)c1ccccc1 (centres undefined)	-3	21	3	-5	22	6	/
O=C(OCCN1CCOCC1)c1ccc(Cl)cc1Cl	6	0	1	4	-1	25	/
CC(C)C1Cc2c(sc3ncnc(NN)c23)CO1 (centres undefined)	3	10	-11	-8	-4	42*	11
CCOc1cc2c(c3c1C(c1ccccc1)N(S(=O)(=O)c1ccc(C)cc1)C3)C(=O)C=CC2=O (centres undefined)	/	/	/	/	/	-94	/
O=C(COC(=O)c1ccc([N+](=O)[O-])o1)NC1CCS(=O)(=O)C1 (centres undefined)	-8	6	4	3	-18	50*	89*
Cc1ccc(NC(=O)C(=O)c2c(-c3ccccc3)cc3ccccn23)cc1S(=O)(=O)N1CCOCC1	31	25	2	14	0	52*	28
O=C(O)c1ccccc1/C=N/NC(=O)C1CCCCC1	11	2	-1	0	6	6	/
Cc1cccc(C)c1-n1nnnc1C1(C)CCC(=O)N1CCc1ccc(O)cc1 (centres undefined)	/	/	/	/	/	9	/
CCn1c(=O)cc(SCC(=O)NCC2CCCO2)c2ccccc21 (centres undefined)	-17	-3	10	1	17	-25	/
Cc1ccc(NC(=O)c2sc(N)nc2-c2ccc([N+](=O)[O-])cc2)c(C)c1	-3	-17	-13	-7	6	45*	11
CC1Cc2ccccc2N1C(=O)COC(=O)c1ccc([N+](=O)[O-])o1 (centres undefined)	26	27	18	4	45	42*	80*
C[C@H]1CN([C@@H](C)CO)C(=O)c2cc(Br)cnc2O[C@H]1CN(C)Cc1ccc(Oc2ccccc2)cc1	/	/	/	/	/	7	/
CC(=O)COC(=O)c1cc(-c2ccc(C)cc2)nc2ccccc12	-4	4	-2	0	15	-210	/
O=C(/C=C/c1ccco1)Nc1ccc(C(=O)N2CCOCC2)cc1	14	3	1	-5	0	7	/
COc1ccc(CNC(=O)Cn2cc([N+](=O)[O-])cn2)cc1	-32	3	-6	-5	-8	44*	-11
O=C(NCCc1ccccc1)C1Cc2c(-c3ccccc3)ccnc2O1 (centres undefined)	/	/	/	/	/	8	/
CCOc1ccc(N/C=C/C(=O)c2ccc(C)cc2)c([N+](=O)[O-])c1	-13	-13	-7	-7	-38	43*	19
CCOC(=O)C1=C(O)C(=O)N(c2ccccc2)C1c1cccc([N+](=O)[O-])c1 (centres undefined)	-22	-8	-1	7	-6	40*	27
CN(C)C1(CN=Cc2cc(Cl)cc([N+](=O)[O-])c2O)CCCCC1	24	25	3	1	-47	40*	24
CC(C)C#Cc1cnc2c(c1)C(=O)N([C@@H](C)CO)C[C@@H](C)[C@H](CN(C)Cc1cccc(F)c1)O2	/	/	/	/	/	-22	/
SMILES	SENP6 inh	Apaf-1 inh	SENP7 block	SENP8 block-1	UBC13 inh	SENP8 block-2	SENP8 conf
Cc1cc(C)cc(Nc2ccc([N+](=O)[O-])nc2[N+](=O)[O-])c1	7	-5	2	1	-17	41*	15
S=C(NCc1ccccc1)NNc1ccccc1	-14	-6	6	1	8	26	/
O=C(NC1C(=O)NNC1c1ccccc1)c1ccccc1 (centres undefined)	14	20	-5	-5	-2	55*	17
Cc1ccccc1CN1C(=O)CN(S(C)(=O)=O)CC1(C)C(=O)NCc1ccccc1 (centres undefined)	/	/	/	/	/	7	/
CC(C)c1[nH]nc2c1C(C(C)C)C(C#N)=C(N)O2 (centres undefined)	-31	2	-9	0	-3	40*	13
O=C(CC(c1ccccc1)c1ccccc1)NCc1cccnc1	-1	-10	0	1	-3	41*	13
O=C(CNc1ccc2c(c1)OCO2)N/N=C\c1cn(Cc2ccccc2)c2ccccc12	-5	4	12	0	-2	44*	3
Cc1ccc(NC(=S)NNC(=O)c2cn(C)nc2C)cc1	5	-2	0	1	8	43*	12
COc1cccc(Cn2c(C(C)n3c(-c4cnccn4)nc4ccccc43)nc3ccccc32)c1 (centres undefined)	/	/	/	/	/	-391	/
O=C(NC1CCCC1)C(c1ccccc1)n1c(-c2cccc3ccccc23)nc2ccccc21 (centres undefined)	/	/	/	/	/	-71	/
CC(C)(C)NC(=O)Nc1ccccc1C(N)=O	0	-18	-1	-6	-2	-33	/
COc1cccc(Nc2cc(N3CCOCC3)c3nonc3c2[N+](=O)[O-])c1	4	8	-9	-6	-23	44*	14
CCOC(=O)c1ccc(-n2c(CN3CCN(CC)CC3)nc3ccc([N+](=O)[O-])cc3c2=O)cc1	4	-7	8	9	13	41*	15
COc1cccc(/C=N/NC(=O)c2nnn(-c3nonc3N)c2CN(C)C2CCCCC2)c1	/	/	/	/	/	18	/
O=C(O)C1CC(=O)N(C2CCCCC2)C1c1ccccc1 (centres undefined)	-19	-10	4	0	-2	41*	10
CCNC(=O)C1CCCN(C(=O)c2cc(OC)c(OC)c(OC)c2)CC1 (centres undefined)	/	/	/	/	/	10	/
CCOC(=O)c1c(C)nc2c(c1-c1cc(OC)ccc1OC)C(=O)CC(C)(C)C2	-16	2	4	-12	-7	44*	14
Cc1ccc(S(=O)(=O)N2C[C@@H]3[C@H]4CC[C@H](C4)[C@@H]3[C@@H](C)[C@@H]2c2cn(Cc3ccccc3)c3ccc(F)cc23)cc1	/	14	3	/	/	9	/
CCc1ccc2c(c1)c1nc(C)sc1n2CC	20	9	9	9	5	96*	15
COc1cc(SC)ccc1C(=O)Nc1c(C)cccc1C	7	-5	-2	3	2	12	/
COc1cccc(C(=O)Nc2cccc(NC(=O)c3ccccc3Cl)c2)c1	24	8	0	4	4	1	/
COCc1[nH][nH]c(=O)c1C=Nc1ccc(Cl)cc1	0	-5	-1	-5	1	48*	17

Screens (PubChem BioAssay)
